# Source: ChEMBL document CHEMBL3414503, “Distinct novel quinazolinone exhibits selective inhibition in MGC-803 cancer cells by dictating mutant p53 function” (Eur J Med Chem, 2015)
# Calls of active or inactive are those of the source. The calls are words filed in the database; no cut-off is given here.
# Assays:
# HepG2 = experiment: Cytotoxicity against human HepG2 cells assessed as cell viability after 48 hrs by MTT assay; assay type: functional, cell-based; settings: HepG2, 48 h
# In short: (§1)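 Cells were trypsinized, seeded in 96-well plates at 2 × 10³ cells/well and grown for 24 h. Medium was then replaced with compound solutions (in DMSO, range from 0.1) for 48 h, and viability was read by MTT. Cancer lines were grown in RPMI 1640 + 10% FCS. IC50 from 3 independent experiments, each in triplicate.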
# NCI-H460 = experiment: Cytotoxicity against human NCI-H460 cells assessed as cell viability after 48 hrs by MTT assay; assay type: functional, cell-based; settings: NCI-H460, 48 h; in short: as §1
# MGC-803 [1] = experiment: Cytotoxicity against human MGC803 cells assessed as cell viability after 48 hrs by MTT assay; assay type: functional, cell-based; settings: MGC-803, 48 h; in short: as §1
# A-375 = experiment: Cytotoxicity against human A375 cells assessed as cell viability after 48 hrs by MTT assay; assay type: functional, cell-based; settings: A-375, 48 h; in short: as §1
# MGC-803 [2] = experiment: Cell cycle arrest in human MGC803 cells assessed as accumulation at sub G1 phase at 1 uM after 48 hrs by propidium iodide staining-based FACS analysis relative to control; assay type: functional
# MGC-803 [3] = experiment: Cell cycle arrest in human MGC803 cells assessed as accumulation at G0/G1 phase at 1 uM after 48 hrs by propidium iodide staining-based FACS analysis relative to control; assay type: functional
# MGC-803 [4] = experiment: Cell cycle arrest in human MGC803 cells assessed as accumulation at S phase at 1 uM after 48 hrs by propidium iodide staining-based FACS analysis relative to control; assay type: functional
# MGC-803 [5] = experiment: Cell cycle arrest in human MGC803 cells assessed as accumulation at G2/M phase at 1 uM after 48 hrs by propidium iodide staining-based FACS analysis relative to control; assay type: functional
# MGC-803 [6] = experiment: Cell cycle arrest in human MGC803 cells assessed as accumulation at sub G1 phase at 10 uM after 48 hrs by propidium iodide staining-based FACS analysis relative to control; assay type: functional
# MGC-803 [7] = experiment: Cell cycle arrest in human MGC803 cells assessed as accumulation at G0/G1 phase at 10 uM after 48 hrs by propidium iodide staining-based FACS analysis relative to control; assay type: functional
# MGC-803 [8] = experiment: Cell cycle arrest in human MGC803 cells assessed as accumulation at S phase at 10 uM after 48 hrs by propidium iodide staining-based FACS analysis relative to control; assay type: functional
# MGC-803 [9] = experiment: Cell cycle arrest in human MGC803 cells assessed as accumulation at G2/M phase at 10 uM after 48 hrs by propidium iodide staining-based FACS analysis relative to control; assay type: functional
# MGC-803 [10] = experiment: Cytotoxicity against human MGC803 cells assessed as cell size at 1 uM after 48 hrs by FACS analysis relative to control; assay type: functional
# In short: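 Cells treated 48 h with DMSO or compound at […] as printed. Forward scatter (mean FSC-H) measured by FACS and given relative to control cells.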
# MGC-803 [11] = experiment: Induction of apoptosis in human MGC803 cells assessed as chromatin condensation at 1 to 10 uM after 48 hrs by Hoechst 33258 staining-based fluorescence confocal microscopic analysis; assay type: functional, cell-based
# In short: (§2)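 MGC-803 cells grown on glass slides and treated 48 h. They were then washed in PBS, fixed in 4% paraformaldehyde and permeabilized with 1% Triton X-100. After four washes, Hoechst 33258 ([…] final) was added in the last wash to stain nuclei.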
# MGC-803 [12] = experiment: Induction of apoptosis in human MGC803 cells assessed as chromatin fragmentation at 1 to 10 uM after 48 hrs by Hoechst 33258 staining-based fluorescence confocal microscopic analysis; assay type: functional, cell-based; in short: as §2
# [13] = tested on: Cellular tumor antigen p53 (Homo sapiens), P04637 [UNDEFINED MUTATION]; experiment: Inhibition of P53 mutant in human MGC803 cells assessed as AIF release from mitochondria and translocation to nucleus at 1 to 10 uM after 48 hrs by immunostaining assay; assay type: cell-based; settings: MGC-803
# Sequence of Cellular tumor antigen p53 (Homo sapiens), P04637 [UNDEFINED MUTATION] (P04637 whole entry, looked up, stated change not applied): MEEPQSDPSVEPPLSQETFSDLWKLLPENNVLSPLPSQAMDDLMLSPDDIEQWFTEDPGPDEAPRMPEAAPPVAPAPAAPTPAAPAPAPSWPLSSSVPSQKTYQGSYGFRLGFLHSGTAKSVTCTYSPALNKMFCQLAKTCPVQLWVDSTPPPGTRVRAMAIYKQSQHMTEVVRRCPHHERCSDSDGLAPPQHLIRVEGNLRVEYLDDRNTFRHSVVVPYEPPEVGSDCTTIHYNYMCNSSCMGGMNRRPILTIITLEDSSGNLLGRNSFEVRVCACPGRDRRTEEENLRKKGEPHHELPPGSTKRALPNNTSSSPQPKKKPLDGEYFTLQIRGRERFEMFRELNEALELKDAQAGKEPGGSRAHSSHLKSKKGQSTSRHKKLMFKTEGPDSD
# In short: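 MGC-803 cells on slides, 48 h after treatment, were washed in PBS and fixed in 4% paraformaldehyde. They were immunostained for AIF with primary antibody and a Cy3-conjugated secondary.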
# MGC-803 [14] = experiment: Induction of apoptosis in human MGC803 cells assessed as caspase-3 activation at 5 uM after 24 hrs by FITC-DEVD-FMK probe-based flow cytometric analysis (reference value: 1.8%); assay type: functional
# In short: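 Treated and control MGC-803 cells (5 µM, 24 h) harvested at 1 × 10⁶ cells/mL in RPMI 1640 + 10% FCS. Incubated with FITC-DEVD-FMK for 1 h at 37 °C, 5% CO₂, then analysed by flow cytometry with 488 nm excitation. Given as percent change versus untreated control.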
# [15] = tested on: Cellular tumor antigen p53 (Homo sapiens), P04637 [UNDEFINED MUTATION]; experiment: Inhibition of P53 mutant in human MGC803 cells assessed as decrease in p21 expression at 1 to 10 uM after 24 hrs by Western blot analysis; assay type: cell-based; settings: MGC-803
# In short: (§3)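 MGC-803 cells, 3 × 10⁵ per well of a 6-well plate, exposed to compound for 24 h. Cells were washed in ice-cold PBS and lysed in sample buffer, then run on SDS-PAGE and transferred to nitrocellulose. Blots were probed with primary antibodies and […] anti-rabbit IgG and developed by ECL.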
# [16] = tested on: Cellular tumor antigen p53 (Homo sapiens), P04637 [UNDEFINED MUTATION]; experiment: Inhibition of P53 mutant phosphorylation at s392 in human MGC803 cells at 1 to 10 uM after 24 hrs by Western blot analysis; assay type: cell-based; settings: MGC-803; in short: as §3
# [17] = tested on: Cellular tumor antigen p53 (Homo sapiens), P04637 [UNDEFINED MUTATION]; experiment: Inhibition of P53 mutant acetylation at k373 in human MGC803 cells at 1 to 10 uM after 24 hrs by Western blot analysis; assay type: cell-based; settings: MGC-803; in short: as §3
# [18] = Cytotoxicity against human WI38 cells expressing wild type p53 assessed as cell viability at 1 to 10 uM after 48 hrs by MTT assay; assay type: cell-based; settings: wi-38, 48 h
# In short: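 WI-38 normal lung fibroblasts, grown in DMEM + 10% FCS, seeded at 2 × 10³ cells/well in 96-well plates for 24 h. Then exposed to compound (in DMSO) for 48 h, with viability by MTT.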
# [19] = tested on: Cellular tumor antigen p53 (Homo sapiens), P04637 [UNDEFINED MUTATION]; experiment: Inhibition of P53 mutant in human MGC803 cells assessed as upregulation of Bim expression at 1 to 10 uM after 24 hrs by Western blot analysis; assay type: cell-based; settings: MGC-803
# [20] = tested on: Cellular tumor antigen p53 (Homo sapiens), P04637 [UNDEFINED MUTATION]; experiment: Inhibition of P53 mutant in human MGC803 cells assessed as downregulation of Bcl-2 expression at 1 to 10 uM after 24 hrs by Western blot analysis; assay type: cell-based; settings: MGC-803
# [21] = tested on: Cellular tumor antigen p53 (Homo sapiens), P04637 [UNDEFINED MUTATION]; experiment: Inhibition of P53 mutant in human MGC803 cells assessed as change in BAX expression at 1 to 10 uM after 24 hrs by Western blot analysis; assay type: cell-based; settings: MGC-803
# [22] = tested on: Cellular tumor antigen p53 (Homo sapiens), P04637 [UNDEFINED MUTATION]; experiment: Inhibition of P53 mutant in human MGC803 cells assessed as upregulation of cdk2 activity at 1 to 10 uM after 24 hrs by Western blot analysis; settings: MGC-803
structure (smiles),measurement,setting,value
COc1cc2nc(/C=C/c3ccc(Cl)cc3)n(CCCN(C)C)c(=O)c2cc1OC,IC50,HepG2,6.96 µM
same,IC50,NCI-H460,7.15 µM
same,IC50,MGC-803 [1],3.18 µM
same,IC50,A-375,> 20 µM
same,Activity,MGC-803 [2],4.89%
same,Activity,MGC-803 [3],51.79%
same,Activity,MGC-803 [4],29.22%
same,Activity,MGC-803 [5],14.1%
same,Activity,MGC-803 [6],30.4%
same,Activity,MGC-803 [7],19.42%
same,Activity,MGC-803 [8],29.93%
same,Activity,MGC-803 [9],20.25%
same,Activity,MGC-803 [10],59.4%
same,Activity,MGC-803 [11],Active
same,Activity,MGC-803 [12],Active
same,inhibition,[13],Active
same,Activity,MGC-803 [14],3.5%
same,inhibition,[15],Active
same,inhibition,[16],Active
same,inhibition,[17],Active
same,Activity,[18],Non-toxic
same,inhibition,[19],Active
same,inhibition,[20],Active
same,inhibition,[21],inactive
same,inhibition,[22],Active
